Compound activity: PubChem BioAssay, several laboratories
Only some compounds are listed: those with a hit (about 1.5% of all), similar ones and a draw of the others.
PP5 primary = PP5 (human) phosphatase inhibition; hit rate 0.18% among 320,000; purified PP5c, OMFP substrate fluorescence; AID 1987; inhibition, % at 6.7 µM;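 active means inhibition above the campaign's mean inhibition across all tested compounds plus 3 SD, cut at about 9.5% in these data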;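 further: 0% = DMSO only and 100% = 100 µM cantharidin control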
Target sequence (P53041 whole entry, looked up): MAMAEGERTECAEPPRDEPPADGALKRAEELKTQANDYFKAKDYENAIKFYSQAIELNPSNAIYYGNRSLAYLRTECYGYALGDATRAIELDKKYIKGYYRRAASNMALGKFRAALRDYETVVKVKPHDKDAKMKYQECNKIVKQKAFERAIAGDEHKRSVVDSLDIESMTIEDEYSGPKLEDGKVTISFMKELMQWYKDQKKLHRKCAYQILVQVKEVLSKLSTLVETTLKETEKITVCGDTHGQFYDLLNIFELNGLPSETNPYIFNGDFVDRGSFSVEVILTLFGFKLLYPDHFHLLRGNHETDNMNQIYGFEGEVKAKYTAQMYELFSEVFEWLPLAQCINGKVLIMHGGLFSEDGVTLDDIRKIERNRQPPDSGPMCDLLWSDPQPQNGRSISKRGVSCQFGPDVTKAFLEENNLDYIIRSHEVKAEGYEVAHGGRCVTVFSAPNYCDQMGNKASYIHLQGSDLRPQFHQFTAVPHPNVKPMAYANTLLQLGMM
PKD1 kinase inh = blocks activity of human protein kinase D1 | Q15139 | PKD1 kinase fluorescence polarization assay | inhibition, % (no concentration beside the values) | hit rate 0.056% among 200,000 | AID 797; in the data active means inhibition above about 50%
Hsp70 activator = Hsp70 transcriptional activation, primary screen | HeLa Hsp70 promoter luciferase reporter, luminescence; scaled: vehicle 0, proteasome-inhibitor control 100% | hit rate 0.04% among 200,000 | activation, % at 10 µM;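 active means activation above the mean across all tested compounds plus 3 SD, cutoff set per campaign, cut at about 5.5% in these data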;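 further: 100% = MG132 at 30 µM as the positive control and 0% = DMSO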
p97 ATPase inh = blocks human p97 ATPase activity; recombinant p97 ATPase, Kinase-Glo ATP luminescence, 3 h; inhibition, % at 8 µM; hit rate 0.42% among 220,000; in the data active means inhibition above about 15%;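 further: 0% = DMSO vehicle and 100% = wells lacking enzyme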
RBBP9 inh = human RBBP9 hydrolase inhibition; inhibition, % at 7.94 µM; recombinant RBBP9, FP-Rh probe fluorescence polarization; hit rate 0.2% among 220,000; AID 1515;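 active means inhibition above the campaign mean of all tested compounds plus 3 SD, cut at about 14% in these data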;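 further: plate controls were DMSO wells with RBBP9 for no effect and wells lacking RBBP9 protein for full effect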
Target sequence (O75884 whole entry, looked up): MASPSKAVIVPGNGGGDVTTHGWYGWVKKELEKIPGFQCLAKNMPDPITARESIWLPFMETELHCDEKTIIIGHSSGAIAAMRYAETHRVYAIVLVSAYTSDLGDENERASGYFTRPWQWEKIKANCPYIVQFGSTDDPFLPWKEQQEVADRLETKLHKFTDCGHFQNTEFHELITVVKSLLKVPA
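Assay system: recombinant human RBBP9; Reagent: Serine-hydrolase probe FP-Rh, 375 nM pre-mixing; Doses: 7.94 µM single dose, 0.794% DMSO; Incubation: 30 min then 45 min, 25 °C; Detection: fluorescence polarization (mP), excitation 525 nm, emission 598 nm; Evaluation: percent inhibition from mP, scaled between DMSO and no-protein wells.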
PP1 counter = counter-screen for PP5 inhibitors: inhibitors of human PP1-alpha; AID 2235; inhibition, % at 6.7 µM; P62136; hit rate 0.9% among 320,000; purified PP1alpha, OMFP fluorescence;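 active means inhibition above the mean inhibition of all tested compounds plus 3 SD, computed separately for each screening campaign, cut at about 15% in these data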
Numbers without * were called inactive; nt = no result given.

SMILES | PP5 primary | PKD1 kinase inh | Hsp70 activator | p97 ATPase inh | RBBP9 inh | PP1 counter
NS(=O)(=O)c1ccc(O)c(N2C(=O)c3cccc4c(C(=O)c5ccccc5)ccc(c34)C2=O)c1 | nt | 3.8 | -0.4 | 2.6 | -3.5 | nt
O=C(Cn1cncc1-c1ccc([N+](=O)[O-])cc1)Nc1cccc2ccccc12 | -1.1 | -1.9 | -0.3 | 10.9 | -9.9 | 21.3*
O=C(NC(=S)Nc1cccc(Cl)c1Cl)C1CC1 | 5.0 | nt | nt | nt | nt | 3.2
CC(C)(C)OC(=O)N1CCN(C(=O)[C@H](Cc2ccc(O)cc2)n2cc(CCO)nn2)CC1 | 1.8 | -0.5 | -0.1 | 4.3 | 7.6 | 0.9
CN(C)[C@@H]1C(=O)C(C(=O)NCN2CCCC2)=C(O)[C@@]2(O)C(=O)C3=C(O)c4c(O)cccc4[C@@](C)(O)C3CC12 (stereo partly specified) | nt | 22.7 | -0.1 | 22.8* | 1.8 | nt
COc1ccc(C2CC(c3ccccc3)=NN2c2ccc(/C=N/NC(=O)c3ccncc3)cc2)cc1 (stereo unspecified) | 1.9 | 3.4 | -0.4 | -0.8 | 1.3 | 6.6
O=C(NCc1cccs1)c1nc2c(nnn2Cc2ccccc2Cl)c(=O)[nH]1 | 1.6 | 0.4 | 0.0 | -0.8 | -1.9 | 21.2*
CN(C)S(=O)(=O)c1cccc(-c2nn(-c3ccccc3)cc2/C=C(\C#N)c2nc3ccccc3[nH]2)c1 | 1.8 | -7.7 | -0.1 | 1.6 | 0.3 | -1.9
CN(C)S(=O)(=O)c1cccc(-c2nn(-c3ccccc3)cc2/C=C2\SC(=S)NC2=O)c1 | 3.7 | -3.7 | -0.5 | 4.4 | -3.0 | 16.6*
Clc1ccc(OCCCCSc2ncccn2)cc1 | -1.1 | -1.4 | -0.1 | -4.2 | 2.1 | -4.7
O=c1c2ccccc2nc2n1CCCCC2 | 3.0 | -2.8 | 0.0 | 7.2 | -4.0 | 3.9
CC(=O)Nc1ccc(NC(=O)c2c(C)c(-c3ccccc3)nc3ccccc23)cc1 | 1.1 | nt | nt | nt | nt | -2.2
Cc1ccc(S(=O)(=O)N(CC(=O)NCC2CCCO2)Cc2ccc(F)cc2)cc1 (stereo unspecified) | 3.2 | nt | nt | nt | nt | 15.3*
CCOC(=O)C1Nc2ccc(C(=O)O)cc2C2C=CCC12 (stereo unspecified) | -1.1 | nt | nt | nt | nt | 33.9*
O=C(O[C@@H]1Cc2c(O)cc(O)cc2O[C@@H]1c1cc(O)c(O)c(O)c1)c1cc(O)c(O)c(O)c1 | nt | nt | -0.2 | 42.4* | -6.2 | nt
CCOC(=O)c1c(C)oc2ccc(O)c(CN(C)C)c12 | -0.8 | 7.6 | -0.8 | 4.4 | -1.0 | -5.0
N#Cc1ccccc1N1CCN(C(=O)c2ccc(NC(=O)c3ccc(Br)o3)cc2)CC1 | 6.7 | nt | nt | nt | nt | 2.3
CC(=O)Nc1ccc(Nc2nc(-c3ccccc3)nc3ccccc23)cc1 | 1.5 | -6.8 | 0.2 | 10.5 | 5.7 | 7.2
CC(NC(=O)COC(=O)COc1ccc(C(=O)c2ccccc2)cc1)c1ccccc1 (stereo unspecified) | 0.6 | nt | nt | nt | nt | -0.2
O=C(O)CP(=O)(O)O | 9.2 | 1.8 | -0.3 | -2.2 | -9.2 | -7.7
COc1ccccc1N1CCN(C(=O)CSc2nc3ccccc3[nH]2)CC1 | 4.4 | -0.7 | -0.1 | 0.3 | -6.0 | 17.1*
C[C@@H]1CC=C[C@H]2[C@H]1C(=O)N(Cc1ccccc1)[C@H]2c1ccc(F)c(-c2ccc(N(C)C)cc2)c1 | 3.4 | nt | nt | nt | nt | 16.1*
COc1cccc(C2/C(=C(/O)c3ccc(C)cc3)C(=O)C(=O)N2Cc2ccco2)c1 (stereo unspecified) | -0.8 | -10.8 | -0.1 | 1.5 | -8.0 | 16.3*
COc1ccc(NS(=O)(=O)c2ccc(C(=O)OC(C)C(=O)N3CCOCC3)cc2)cc1 (stereo unspecified) | -0.7 | nt | nt | nt | nt | -6.7
Oc1c(C(c2cccs2)N2CCN(c3ccccc3)CC2)ccc2cccnc12 (stereo unspecified) | 3.4 | -6.9 | 1.4 | 8.2 | 2.1 | 18.6*
SMILES | PP5 primary | PKD1 kinase inh | Hsp70 activator | p97 ATPase inh | RBBP9 inh | PP1 counter
Cc1nc(N2CCCCC2)c2c(C)c(C(=O)Nc3ccc4c(c3)OCCO4)sc2n1 | 5.7 | nt | nt | nt | nt | 2.0
Cc1ccc(C(c2c(C)n(C)n(-c3ccccc3)c2=O)c2c(C)n(C)n(-c3ccccc3)c2=O)s1 | 1.6 | -14.0 | -0.1 | 3.4 | -1.6 | 0.1
O=C(Nc1ccccc1)c1ccc(NC(=O)C2CC2)cc1 | -1.1 | nt | nt | nt | nt | -2.2
COc1ccc(OC)c(N2Cc3cc(C)c(C)cc3C2)c1 | 2.1 | -3.4 | -0.1 | -4.0 | 5.8 | 16.8*
CC1=NN(c2ccc(F)cc2)C(=O)C1C(c1cccc(O)c1)c1c(C)[nH]n(-c2ccc(F)cc2)c1=O (stereo unspecified) | 1.6 | -8.7 | 0.1 | 33.2* | 3.8 | -1.6
CCC(=O)NC(c1ccccc1OC)c1ccc2cccnc2c1O (stereo unspecified) | 0.9 | -7.1 | -0.3 | -1.1 | -4.6 | -0.1
O=c1c2ccccc2nc(N/N=C/c2c(O)ccc3ccccc23)n1O | 3.6 | -6.0 | -0.3 | 3.4 | -5.0 | 17.5*
CCCOc1ccc(C2C(C(=O)c3ccc(C)o3)=C(O)C(=O)N2Cc2ccco2)cc1OCC (stereo unspecified) | 2.1 | nt | nt | nt | nt | 35.3*
COc1ccc(-c2nc3c(c(=O)[nH]c(=O)n3Cc3ccccc3)n2Cc2ccccc2)cc1 | 0.7 | 7.5 | -0.3 | 2.7 | 2.4 | 16.3*
COc1cccc(C2C(C(=O)c3cc4ccccc4o3)=C(O)C(=O)N2c2cc(C)on2)c1 (stereo unspecified) | -0.1 | nt | nt | nt | nt | 24.9*
N#C/C(=C(/O)CSc1ccccc1C(=O)O)c1nc2ccccc2s1 | -0.3 | -0.6 | -0.3 | 16.3* | -1.9 | 13.9
Cc1ccc(C(=O)C2=C(O)C(=O)N(Cc3cccnc3)C2c2ccc(Cl)cc2)o1 (stereo unspecified) | 2.5 | nt | nt | nt | nt | 16.1*
Cc1cc2cc(CNC(=O)Nc3cccc(Cl)c3)ccc2n1C | 3.5 | 6.7 | 0.1 | 0.1 | -8.1 | 16.2*
O=C(O)CCC1c2cc3c4cc2OC2Oc5cc6c(cc51)C(CCC(=O)O)c1cc5c7cc1OC(O6)c1cc6cc(c1)Oc1cc(cc(C(=O)O)c1)Oc1cc8cc(c1)C(Oc1cc(c(cc1C5CCC(=O)O)C3CCC(=O)O)OC(O4)c1cc(cc(c1)Oc1cc(cc(C(=O)O)c1)O8)Oc1cc(cc(C(=O)O)c1)Oc1cc(cc2c1)Oc1cc(cc(C(=O)O)c1)O6)O7 (stereo unspecified) | 12.6* | nt | nt | nt | nt | 90.5*
CCC(C)[C@H](NC(=O)C1(c2ccccc2)CCN(C(=O)OC(C)(C)C)CC1)C(=O)N[C@@H](C(=O)O)c1ccccc1 (stereo partly specified) | 4.1 | nt | nt | nt | nt | -5.0
Cc1cc(-c2csc(N)n2)c(C)n1CCC(C)C | 3.5 | -6.5 | -0.1 | 2.9 | 6.7 | 16.1*
O=C(Nc1cccc(S(=O)(=O)NC2=NCCCCC2)c1)c1cc(-c2ccncc2)nc2ccccc12 | 1.2 | -8.0 | -0.4 | 2.4 | -6.5 | 14.2
O=C1c2cccc3cccc(c23)C(=O)N1CC1CCCO1 (stereo unspecified) | 1.1 | 9.0 | -0.1 | -0.5 | 5.2 | 2.4
COc1ccc(C2c3c(-c4cc(Cl)c(C)cc4O)n[nH]c3C(=O)N2Cc2cccnc2)cc1OC (stereo unspecified) | 4.0 | -11.6 | -0.2 | 0.9 | -6.6 | 15.3*
CC(C)c1ccc(S(=O)(=O)/N=C2/C=C(Sc3ncn[nH]3)C(=O)c3ccccc32)cc1 | 10.8* | -7.3 | -0.3 | 22.3* | 6.2 | 3.9
O=C(NCc1ccco1)C1Cc2ccccc2CN1C(=O)c1ccco1 (stereo unspecified) | 5.5 | -3.4 | -0.1 | 1.5 | -7.4 | -0.6
